From ChEMBL document CHEMBL4020827, “Targeting Multiple Effector Pathways in Pancreatic Ductal Adenocarcinoma with a G-Quadruplex-Binding Small Molecule” (J Med Chem, 2018)
pIC50: −log10 of the molar value.

What was measured:
Homo sapiens [1] = species on record: Homo sapiens; assay: Binding affinity to 5'-FAM/3'-TAMRA labeled human telomeric F21T G-quadruplex DNA assessed as change in melting temperature at 1 uM by FRET assay
Method in brief: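 FRET melting with FAM/TAMRA dual-labelled oligonucleotides at 400 nM, annealed at 95 °C for 10 min in 60 mM potassium cacodylate pH 7.4 and slowly cooled. Ligand final 1 μM; solution contains 50 mM K+. Fluorescence read every 0.5 °C over 30–100 °C with 30 s hold, excitation 450–495 nm and emission 515–545 nm. ΔTm from curve fitting, triplicate measurements.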

[2] = Binding affinity to 5'-FAM/3'-TAMRA labeled HSP90A promoter G-quadruplex DNA (unknown origin) assessed as change in melting temperature at 1 uM by FRET assay
Method in brief: (§1)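 FRET melting of FAM/TAMRA dual-labelled promoter G4 oligonucleotides, 400 nM, annealed at 95 °C for 10 min in 60 mM potassium cacodylate (pH 7.4) then cooled to RT. Ligand at 1 μM in solution with 50 mM K+. Fluorescence (ex 450–495, em 515–545 nm) read every 0.5 °C over 30–100 °C with a 30 sec hold per step. ΔTm from curve fitting; triplicate measurements.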

[3] = Binding affinity to 5'-FAM/3'-TAMRA labeled KRAS21 promoter G-quadruplex DNA (unknown origin) assessed as change in melting temperature at 1 uM by FRET assay; method in brief: as §1
WI-38 = assay: Growth inhibition of human WI38 cells after 96 hrs by SRB assay; type: cell-based; settings: WI-38, 96 h
[4] = Selectivity index, ratio of IC50 for human WI38 cells to IC50 for human MIAPaCa2 cells; type: functional
Method in brief: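 SRB growth-inhibition assay over 96 h with compounds dissolved in water; cells grown in 10 % FBS at 37 °C, 5% CO2. Absorbance at 540 nm as a percentage of untreated wells gives the IC50. Values are averages of >3 determinations, with the ratio taken as WI-38 IC50 over MIA PaCa-2 IC50.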

CAPAN-1 = assay: Growth inhibition of human Capan1 cells after 96 hrs by SRB assay; type: functional, cell-based; settings: CAPAN-1, 96 h
Method in brief: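 Cell lines kept at 37 °C, 5% CO2 in medium with 10% FBS and 2 mM L-glutamine. Compound dissolved in water, filter-sterilised, 10 mM stock diluted into media. Growth read by 96 h sulforhodamine B assay, absorbance at 540 nm. IC50 taken from mean absorbance per concentration as % of untreated wells, >3 individual determinations with standard deviations.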

PANC-1 [5] = assay: Effect on AKT1S1 gene expression in human PANC1 cells at 400 nM after 6 hrs by RNA sequence analysis relative to control; type: functional
Method in brief: (§2)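 PANC-1 (0.35 x 10^6) or MIA PaCa-2 (1.5 x 10^6) cells seeded overnight in 60 mm plates, then exposed to 400 nM compound for 6 or 24 h; untreated cells as controls. Cells were mycoplasma-free and STR-certified. Differential expression by RNA-seq, called at FDR < 0.1.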

PANC-1 [6] = assay: Effect on ARF6 gene expression in human PANC1 cells at 400 nM after 6 hrs by RNA sequence analysis relative to control; type: functional; method in brief: as §2
PANC-1 [7] = assay: Effect on mLST8 gene expression in human PANC1 cells at 400 nM after 6 hrs by RNA sequence analysis relative to control; type: functional
PANC-1 [8] = assay: Effect on PFKFB4 gene expression in human PANC1 cells at 400 nM after 6 hrs by RNA sequence analysis relative to control; type: functional
PANC-1 [9] = assay: Effect on PRKCZ gene expression in human PANC1 cells at 400 nM after 6 hrs by RNA sequence analysis relative to control; type: functional
Method in brief: (§3)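 RNA-seq: cells seeded overnight in 60 mm plates (PANC-1 0.35 x 10^6, MIA PaCa-2 1.5 x 10^6 cells/well), then exposed to 400 nM compound for 6 or 24 h against untreated controls. Cell lines mycoplasma-free by RNA-capture ELISA and STR-profiled. Differentially expressed genes called at FDR < 0.1.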

PANC-1 [10] = assay: Effect on SMO gene expression in human PANC1 cells at 400 nM after 6 hrs by RNA sequence analysis relative to control; type: functional; method in brief: as §3
MIA PaCa-2 [11] = assay: Effect on AKT1S1 gene expression in human MIAPaCa2 cells at 400 nM after 6 hrs by RNA sequence analysis relative to control; type: functional; method in brief: as §2
MIA PaCa-2 [12] = assay: Effect on GLI4 gene expression in human MIAPaCa2 cells at 400 nM after 6 hrs by RNA sequence analysis relative to control; type: functional; method in brief: as §2
MIA PaCa-2 [13] = assay: Effect on TEAD2 gene expression in human MIAPaCa2 cells at 400 nM after 6 hrs by RNA sequence analysis relative to control; type: functional; method in brief: as §3
PANC-1 [14] = assay: Effect on AKT1 gene expression in human PANC1 cells at 400 nM after 24 hrs by RNA sequence analysis relative to control; type: functional; method in brief: as §2
PANC-1 [15] = assay: Effect on MAPK11 gene expression in human PANC1 cells at 400 nM after 24 hrs by RNA sequence analysis relative to control; type: functional
PANC-1 [16] = assay: Effect on PFKL gene expression in human PANC1 cells at 400 nM after 24 hrs by RNA sequence analysis relative to control; type: functional
PANC-1 [17] = assay: Effect on SHC2 gene expression in human PANC1 cells at 400 nM after 24 hrs by RNA sequence analysis relative to control; type: functional; method in brief: as §3
MIA PaCa-2 [18] = assay: Effect on CTBP1 gene expression in human MIAPaCa2 cells at 400 nM after 24 hrs by RNA sequence analysis relative to control; type: functional; method in brief: as §2
MIA PaCa-2 [19] = assay: Effect on PFKFB4 gene expression in human MIAPaCa2 cells at 400 nM after 24 hrs by RNA sequence analysis relative to control; type: functional
MIA PaCa-2 [20] = assay: Effect on RPTOR gene expression in human MIAPaCa2 cells at 400 nM after 24 hrs by RNA sequence analysis relative to control; type: functional; method in brief: as §3
MIA PaCa-2 [21] = assay: Effect on SMO gene expression in human MIAPaCa2 cells at 400 nM after 24 hrs by RNA sequence analysis relative to control; type: functional; method in brief: as §3
MIA PaCa-2 [22] = assay: Effect on TEAD2 gene expression in human MIAPaCa2 cells at 400 nM after 24 hrs by RNA sequence analysis relative to control; type: functional; method in brief: as §3
Homo sapiens [23] = species on record: Homo sapiens; assay: Stabilization of G-quadruplex DNA in human PANC1 cells assessed as increase in 53BP1 foci at 400 nM after 24 hrs by FITC/Cy5/DAPI staining based immunofluorescence assay relative to control; type: cell-based
Method in brief: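 PANC-1 cells (8 x10^4 on coverslips) treated 24 h at 37 °C, or left untreated. Fixed in 4% paraformaldehyde, permeabilized with 0.1% Triton X-100, blocked in 2% milk. Stained with BG4 (20 nM), anti-FLAG and anti-53BP1, then Alexa-488/647 secondaries with DAPI. Deconvolved 100x z-stacks, 50-100 nuclei per replicate, three biological replicates; nuclear foci counted.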

Homo sapiens [24] = species on record: Homo sapiens; assay: Stabilization of G-quadruplex DNA in human PANC1 cells assessed as induction of DNA damage at G4 site by measuring increase in colocalization of BG4 and 53BP1 foci at 400 nM after 24 hrs by FITC/Cy5/DAPI staining based immunofluorescence assay relative to control; type: cell-based

## O=C1c2ccc3c4c(c(NCCN5CCCC5)cc(c24)C(=O)N1CCCN1CCOCC1)C(=O)N(CCCN1CCOCC1)C3=O
Homo sapiens [1]
  ΔTm: 11.8 °C
[2]
  ΔTm: 15.7 °C
[3]
  ΔTm: 11 °C
WI-38
  pIC50: 5.92
[4]
  Ratio IC50: 170
CAPAN-1
  pIC50: 7.80
PANC-1 [5]
  log2FC: -0.11
PANC-1 [6]
  log2FC: -0.74
PANC-1 [7]
  log2FC: -0.54
PANC-1 [8]
  log2FC: -0.57
PANC-1 [9]
  log2FC: -1.44
PANC-1 [10]
  log2FC: -0.92
MIA PaCa-2 [11]
  log2FC: -0.54
MIA PaCa-2 [12]
  log2FC: -1.71
MIA PaCa-2 [13]
  log2FC: -0.65
PANC-1 [14]
  log2FC: -1.04
PANC-1 [15]
  log2FC: -1.6
PANC-1 [16]
  log2FC: -0.98
PANC-1 [17]
  log2FC: -1.47
MIA PaCa-2 [18]
  log2FC: -1.17
MIA PaCa-2 [19]
  log2FC: -0.93
MIA PaCa-2 [20]
  log2FC: -0.68
MIA PaCa-2 [21]
  log2FC: -1.21
MIA PaCa-2 [22]
  log2FC: -0.91
Homo sapiens [23]
  fold change (FC): 2
Homo sapiens [24]
  Activity: 50%
